How the values were obtained:
Type in all cases: functional
Pseudomonas aeruginosa [1] = experiment: Antimicrobial activity against Pseudomonas aeruginosa isolate PA469 expressing VIM-2 beta-lactamase
Pseudomonas aeruginosa [2] = experiment: Antimicrobial activity against Pseudomonas aeruginosa isolate PA481 expressing VIM-2 beta-lactamase in presence of Tazobactam
Pseudomonas aeruginosa [3] = experiment: Antimicrobial activity against Pseudomonas aeruginosa isolate PA475 expressing VIM-2 beta-lactamase in presence of Tazobactam
Pseudomonas aeruginosa [4] = experiment: Antimicrobial activity against metallo-beta-lactamase-negative Pseudomonas aeruginosa isolate PA509
Pseudomonas aeruginosa [5] = experiment: Antimicrobial activity against metallo-beta-lactamase-negative Pseudomonas aeruginosa isolate PA494
Pseudomonas aeruginosa [6] = experiment: Antimicrobial activity against Pseudomonas aeruginosa isolate PA462 expressing VIM-2 beta-lactamase in presence of Tazobactam
Pseudomonas aeruginosa [7] = experiment: Antimicrobial activity against metallo-beta-lactamase-negative Pseudomonas aeruginosa isolate PA460
Pseudomonas aeruginosa [8] = experiment: Antimicrobial activity against Pseudomonas aeruginosa isolate PA510 expressing VIM-2 beta-lactamase in presence of Tazobactam
Pseudomonas aeruginosa [9] = experiment: Antimicrobial activity against metallo-beta-lactamase-negative Pseudomonas aeruginosa isolate PA479
Pseudomonas aeruginosa [10] = experiment: Antimicrobial activity against Pseudomonas aeruginosa isolate PA469 expressing VIM-2 beta-lactamase in presence of Tazobactam
Pseudomonas aeruginosa [11] = experiment: Antimicrobial activity against metallo-beta-lactamase-negative Pseudomonas aeruginosa isolate PA459 in presence of Tazobactam
Pseudomonas aeruginosa [12] = experiment: Antimicrobial activity against Pseudomonas aeruginosa isolate PA462 expressing VIM-2 beta-lactamase
Pseudomonas aeruginosa [13] = experiment: Antimicrobial activity against metallo-beta-lactamase-negative Pseudomonas aeruginosa isolate PA460 in presence of Tazobactam
Pseudomonas aeruginosa [14] = experiment: Antimicrobial activity against metallo-beta-lactamase-negative Pseudomonas aeruginosa isolate PA459
How it was run: (§1)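 MBL-negative clinical P. aeruginosa isolates with reduced imipenem susceptibility, collected at the study hospital, some from cystic fibrosis patients. Species identity was confirmed by automated Gram-negative identification card. MIC was read in μg/ml.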

Pseudomonas aeruginosa [15] = experiment: Antimicrobial activity against metallo-beta-lactamase-negative Pseudomonas aeruginosa isolate PA507 in presence of Tazobactam
Pseudomonas aeruginosa [16] = experiment: Antimicrobial activity against Pseudomonas aeruginosa isolate PA399 expressing VIM-2 beta-lactamase in presence of Tazobactam
Pseudomonas aeruginosa [17] = experiment: Antimicrobial activity against metallo-beta-lactamase-negative Pseudomonas aeruginosa isolate PA483
Pseudomonas aeruginosa [18] = experiment: Antimicrobial activity against metallo-beta-lactamase-negative Pseudomonas aeruginosa isolate PA509 in presence of Tazobactam
Pseudomonas aeruginosa [19] = experiment: Antimicrobial activity against Pseudomonas aeruginosa isolate PA465 expressing VIM-2 beta-lactamase in presence of Tazobactam
Pseudomonas aeruginosa [20] = experiment: Antimicrobial activity against metallo-beta-lactamase-negative Pseudomonas aeruginosa isolate PA483 in presence of Tazobactam
Pseudomonas aeruginosa [21] = experiment: Antimicrobial activity against Pseudomonas aeruginosa isolate PA465 expressing VIM-2 beta-lactamase
Pseudomonas aeruginosa [22] = experiment: Antimicrobial activity against Pseudomonas aeruginosa isolate PA500 expressing VIM-1 beta-lactamase
Pseudomonas aeruginosa [23] = experiment: Antimicrobial activity against Pseudomonas aeruginosa isolate PA475 expressing VIM-2 beta-lactamase
Pseudomonas aeruginosa [24] = experiment: Antimicrobial activity against Pseudomonas aeruginosa isolate PA477 expressing VIM-2 beta-lactamase in presence of Tazobactam
Pseudomonas aeruginosa [25] = experiment: Antimicrobial activity against metallo-beta-lactamase-negative Pseudomonas aeruginosa isolate PA479 in presence of Tazobactam
Pseudomonas aeruginosa [26] = experiment: Antimicrobial activity against metallo-beta-lactamase-negative Pseudomonas aeruginosa isolate PA507; how it was run: as §1
Pseudomonas aeruginosa [27] = experiment: Antimicrobial activity against Pseudomonas aeruginosa isolate PA477 expressing VIM-2 beta-lactamase
Pseudomonas aeruginosa [28] = experiment: Antimicrobial activity against Pseudomonas aeruginosa isolate PA500 expressing VIM-1 beta-lactamase in presence of Tazobactam
Pseudomonas aeruginosa [29] = experiment: Antimicrobial activity against Pseudomonas aeruginosa isolate PA510 expressing VIM-2 beta-lactamase
Pseudomonas aeruginosa [30] = experiment: Antimicrobial activity against Pseudomonas aeruginosa isolate PA399 expressing VIM-2 beta-lactamase
Pseudomonas aeruginosa [31] = experiment: Antimicrobial activity against Pseudomonas aeruginosa isolate PA481 expressing VIM-2 beta-lactamase
Pseudomonas aeruginosa [32] = experiment: Antimicrobial activity against metallo-beta-lactamase-negative Pseudomonas aeruginosa isolate PA494 in presence of Tazobactam

Compound: CCN1CCN(C(=O)N[C@@H](C(=O)N[C@@H]2C(=O)N3[C@@H]2SC(C)(C)[C@@H]3C(=O)O)c2ccccc2)C(=O)C1=O [PIPERACILLIN]
- MIC (Pseudomonas aeruginosa [1]): ≥ 128 µg/mL
- MIC (Pseudomonas aeruginosa [2]): ≥ 128 µg/mL
- MIC (Pseudomonas aeruginosa [3]): ≥ 128 µg/mL
- MIC (Pseudomonas aeruginosa [4]): ≥ 128 µg/mL
- MIC (Pseudomonas aeruginosa [5]): ≥ 128 µg/mL
- MIC (Pseudomonas aeruginosa [6]): ≥ 128 µg/mL
- MIC (Pseudomonas aeruginosa [7]): ≥ 128 µg/mL
- MIC (Pseudomonas aeruginosa [8]): ≥ 128 µg/mL
- MIC (Pseudomonas aeruginosa [9]): ≥ 128 µg/mL
- MIC (Pseudomonas aeruginosa [10]): ≥ 128 µg/mL
- MIC (Pseudomonas aeruginosa [11]): ≥ 128 µg/mL
- MIC (Pseudomonas aeruginosa [12]): ≥ 128 µg/mL
- MIC (Pseudomonas aeruginosa [13]): ≥ 128 µg/mL
- MIC (Pseudomonas aeruginosa [14]): ≥ 128 µg/mL
- MIC (Pseudomonas aeruginosa [15]): ≥ 128 µg/mL
- MIC (Pseudomonas aeruginosa [16]): ≥ 128 µg/mL
- MIC (Pseudomonas aeruginosa [17]): ≥ 128 µg/mL
- MIC (Pseudomonas aeruginosa [18]): ≥ 128 µg/mL
- MIC (Pseudomonas aeruginosa [19]): 64 µg/mL
- MIC (Pseudomonas aeruginosa [20]): ≥ 128 µg/mL
- MIC (Pseudomonas aeruginosa [21]): ≥ 128 µg/mL
- MIC (Pseudomonas aeruginosa [22]): ≥ 128 µg/mL
- MIC (Pseudomonas aeruginosa [23]): ≥ 128 µg/mL
- MIC (Pseudomonas aeruginosa [24]): ≥ 128 µg/mL
- MIC (Pseudomonas aeruginosa [25]): ≥ 128 µg/mL
- MIC (Pseudomonas aeruginosa [26]): ≥ 128 µg/mL
- MIC (Pseudomonas aeruginosa [27]): ≥ 128 µg/mL
- MIC (Pseudomonas aeruginosa [28]): ≥ 128 µg/mL
- MIC (Pseudomonas aeruginosa [29]): ≥ 128 µg/mL
- MIC (Pseudomonas aeruginosa [30]): ≥ 128 µg/mL
- MIC (Pseudomonas aeruginosa [31]): ≥ 128 µg/mL
- MIC (Pseudomonas aeruginosa [32]): ≥ 128 µg/mL
